Screening results as filed in PubChem.
HDAC3 inhib = human HDAC3 inhibition | O15379 | recombinant HDAC3, fluorogenic peptide/trypsin coupled, fluorescence | inhibition, % at 8.3 µM | hit rate 0.15% among 320,000 | AID 2718; in the data active = inhibition above about 26%, passing the limit was not always enough; inconclusive = no clear call, values can overlap the other calls
FAS TE block = inhibitors of human fatty acid synthase thioesterase domain; recombinant FAS-TE, OMFH fluorogenic substrate, fluorescence endpoint; inhibition, % at 15 µM; hit rate 0.67% among 360,000; AID 602261;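 active = compounds whose normalised, plate-corrected inhibition of enzyme fluorescence in the single-dose primary screen is 50% or more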;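 also: 0% = DMSO with enzyme and 100% = substrate without enzyme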
ALR H2O2 inh = blocks human ALR sulfhydryl oxidase activity. purified ALR, DTT oxidation, H2O2 HRP-luminol luminescence. inhibition, % (concentration not given with the values). hit rate 3.8% among 290,000;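 active = mean replicate inhibition above about 79%, with every replicate also reaching it, limit read from the data; inconclusive = only one of the two criteria met; inactive = mean below limit and not every replicate reaching it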
Rtt109 HAT inh = inhibitors of Candida albicans Rtt109/Vps75 histone acetyltransferase; Q5AAJ8; purified Rtt109/Vps75, ThioGlo CoA-SH fluorescence, 4 h; inhibition, % at 34.9 µM; hit rate 0.16% among 330,000;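 active = inhibition of at least 50% in every replicate; inconclusive = best replicate reaches 50% inhibition but some replicates fall short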
Target sequence (Q5AAJ8 whole entry, looked up): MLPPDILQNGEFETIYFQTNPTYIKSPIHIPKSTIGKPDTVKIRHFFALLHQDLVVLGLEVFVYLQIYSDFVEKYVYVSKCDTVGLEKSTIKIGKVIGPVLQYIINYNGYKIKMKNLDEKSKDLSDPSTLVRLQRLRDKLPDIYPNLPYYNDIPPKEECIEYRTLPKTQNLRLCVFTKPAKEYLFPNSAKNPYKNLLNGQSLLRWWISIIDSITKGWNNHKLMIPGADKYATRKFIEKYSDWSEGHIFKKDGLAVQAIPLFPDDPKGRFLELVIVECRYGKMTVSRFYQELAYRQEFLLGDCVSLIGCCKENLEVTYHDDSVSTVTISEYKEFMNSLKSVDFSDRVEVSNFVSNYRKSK
PfM18AAP inh-1 = blocks P. falciparum M18 aspartyl aminopeptidase. recombinant PfM18AAP, H-Glu-NHMec fluorogenic cleavage. inhibition, % at 7.35 µM. hit rate 1.2% among 290,000. AID 1822;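 active = inhibition above the campaign mean inhibition over all tested compounds plus 3 SD, cut at about 28% in these data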;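 also: 0% = plate median of test compound wells and 100% = 2 mM ZnCl2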
UCH37 inh = human UCH37 deubiquitinating enzyme inhibition. hit rate 0.33% among 330,000. AID 588478. inhibition, % (concentration not given with the values). purified proteasome/UCH37, Ub-AMC cleavage fluorescence. Q9Y5K5;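 active = mean inhibition over replicate wells above about 20%, limit read from the data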;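 also: 0% = compound-free wells with enzyme and 100% = wells lacking proteasome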
Target sequence (Q9Y5K5 whole entry, looked up): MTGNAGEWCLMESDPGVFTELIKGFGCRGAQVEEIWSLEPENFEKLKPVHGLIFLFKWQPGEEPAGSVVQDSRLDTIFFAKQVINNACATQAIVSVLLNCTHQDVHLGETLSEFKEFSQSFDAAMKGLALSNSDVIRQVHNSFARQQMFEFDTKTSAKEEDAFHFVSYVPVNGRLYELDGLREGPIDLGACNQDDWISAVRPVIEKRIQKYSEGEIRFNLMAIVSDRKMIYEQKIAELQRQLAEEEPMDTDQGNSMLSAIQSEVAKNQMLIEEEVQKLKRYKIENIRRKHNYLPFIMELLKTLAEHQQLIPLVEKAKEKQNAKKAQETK
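assay system = human UCH37 enzyme supplied as purified proteasome complex | amount = proteasome at 0.15 nM in the dispensed enzyme solution | schedule = 30 min compound-proteasome preincubation then 25 min substrate reaction, room temperature | measured by = fluorescence, ex 355 nm, em 460 nm | benchmarks = no-proteasome wells (full inhibition) and compound-free wells (no inhibition)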
PfM18AAP inh-2 = confirmation of Plasmodium falciparum M18 aspartyl aminopeptidase inhibitors | inhibition, % at 7.35 µM | shares compounds with PfM18AAP inh-1 | hit rate 28% among 2,400 | recombinant PfM18AAP, H-Glu-NHMec fluorogenic cleavage | AID 2170;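 active = mean inhibition over replicate wells above the hit cutoff set for the earlier primary screen, cut at about 29% in these data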;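 also: 0% = median of test compound wells and 100% = 2 mM ZnCl2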
CTSL1 confirm = Cathepsin L (human) inhibition, confirmation; AID 2178; shares compounds with PfM18AAP inh-1; 2,400 tested, under 10 active; inhibition, % at 5.96 µM; purified cathepsin L1, Z-Leu-Arg-MCA fluorescence;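 active = average inhibition across replicates above the hit cutoff set in the earlier primary screen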;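 also: 0% = median of test compound wells and 100% = Z-Phe-Ala-diazomethylketone 1 µM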
* marks the source's active call; other numbers are inactive results; i = inactive; ? = inconclusive; / = not tested or not shown. Shown are actives, neighbours in structure and some others; about 4.6% of the full set was active somewhere.

SMILES	HDAC3 inhib	FAS TE block	ALR H2O2 inh	Rtt109 HAT inh	PfM18AAP inh-1	UCH37 inh	PfM18AAP inh-2	CTSL1 confirm
CCOc1ccccc1/C=N/Nc1nc2c(N)ncnc2n1[C@H]1O[C@@H](CO)[C@H](O)[C@@H]1O	4.4	-3.6	35.0	-5.9	36.2*	/	-25.5	3.9
Cc1c(C(=O)NN=Cc2cccnc2)sc(=S)n1C	/	/	/	/	/	9.5	/	/
CCOc1cc(C2C(C(=O)c3ccco3)=C(O)C(=O)N2CCc2ccccc2)ccc1O (stereo unspecified)	7.7	-6.9	21.7	8.9	32.8*	10.2	-4.8	5.5
O=C(NN=Cc1ccc(O)cc1O)c1ccc(NC(=O)C2CCCCC2)cc1	/	/	/	/	/	-9.1	/	/
N#CCC(=O)N/N=C/c1ccc(OC2CSC2)cc1	6.8	-25.8	-10.2	-6.0	40.2*	/	-12.3	0.4
Cc1csc(SCC(=O)Nc2nccs2)n1	-2.4	-9.2	-10.3	1.1	/	0.6	/	/
NNC(=O)c1c(O)c2cccc3c2n(c1=O)CCC3	0.9	2.8	/	0.1	33.7*	-2.2	-3.6	2.5
O=C(CSc1ccc(Cl)cc1)Nn1cnnc1	3.8	-7.3	/	-7.8	39.8*	4.2	51.8*	-5.1
CCOC(=O)COc1ccc(/C=C2/C(=O)NN(c3ccc(F)cc3)C2=O)cc1OC	3.7	0.8	65.0	9.1	-1.3	2.7	/	/
COc1ccc(C=NNC(=O)C2(O)c3ccccc3-c3ccccc32)cc1	/	/	/	/	/	2.9	/	/
Cn1c(N)c(C(=O)N/N=C/c2ccccc2)sc1=S	1.2	3.0	22.0	3.3	33.5*	/	-34.8	1.9
Cc1ccc(Cn2c(SCCN3CCCCC3)nc3c2c(=O)[nH]c(=O)n3C)cc1	/	-3.0	6.4	8.6	38.1*	-0.1	-0.1	3.9
COc1ccc(/C=N/Nc2nonc2N)cc1	-4.2	-5.4	4.5	-3.4	32.4*	/	-30.2	-2.3
COc1ccc(NC(=O)c2sc3nc(N4CCOCC4)c4c(c3c2N)CC(C)(C)OC4)cc1	4.1	-9.6	-28.6	-14.8	35.8*	i	-56.2	-7.7
COC(=O)C=c1sc2ncnn2c1=O	/	/	/	/	/	0.1	/	/
Cc1cc(C=NNC(=O)C(O)(c2ccccc2)c2ccccc2)c(C)n1-c1ccccc1	/	/	/	/	/	-0.4	/	/
CC(CC(=O)Nc1cccnc1)=NNC(=O)C(=O)Nc1cccc(C)c1	/	/	/	/	/	3.0	/	/
NN1C(=O)/C(=C\c2ccco2)SC1=S	8.7	-1.6	53.6	/	33.7*	6.5	-20.2	-0.7
O=C(Oc1ccc(Br)cc1C(=S)N1CCOCC1)c1ccc(F)cc1	3.3	23.9	47.2	1.6	32.5*	3.5	-17.8	10.4
CN(C)/C=C1\NC(=S)N(c2ccc(Cl)cc2)C1=O	5.6	-6.0	20.0	-2.4	67.5*	13.9	44.1*	1.7
COc1cccc2sc(NNC(=O)C3=COCCO3)nc12	-10.0	-2.5	15.9	-1.5	43.0*	0.0	25.9	-0.9
CC1=CC(C)(C)N(C(=O)CSc2ncn[nH]2)c2ccccc21	-3.8	-20.4	-1.2	1.0	54.4*	1.8	-42.0	1.8
O=C(NN=C/C=C/c1ccccc1[N+](=O)[O-])c1cc(-c2cccnc2)nc2ccccc12	/	/	/	/	/	3.0	/	/
O=C(O)C1CCN(C(=O)CCN2C(=O)S/C(=C\c3ccccc3)C2=O)CC1	1.0	-4.7	16.0	0.5	37.0*	/	-44.9	7.8
CCOc1ccccc1/C=c1\sc2ncnn2c1=O	5.5	-9.0	39.2	-2.8	51.4*	/	28.6*	-0.6
SMILES	HDAC3 inhib	FAS TE block	ALR H2O2 inh	Rtt109 HAT inh	PfM18AAP inh-1	UCH37 inh	PfM18AAP inh-2	CTSL1 confirm
CCCCc1n[nH]c2c1C(=NO)CC(C)(C)C2	/	/	/	/	/	1.1	/	/
COc1ccc(NC2CCCN(C(=O)C3=NNC(=O)CC3)C2)cc1 (stereo unspecified)	/	-5.5	/	/	/	/	/	/
OC1=C(O)c2nc3ccccc3nc21	7.1	-5.2	44.6	0.8	-9.7	3.1	/	/
Oc1ccc(C(=S)N2CCN(Cc3ccccc3)CC2)cc1	9.9	-5.7	14.8	0.1	53.6*	3.9	-17.9	1.0
COc1cc([N+](=O)[O-])c2ncsc2c1	0.2	-8.2	-5.0	2.7	4.8	5.4	/	/
O=C(NNC(=O)c1cccs1)c1ccco1	-1.2	-3.1	1.5	-1.7	-0.5	-0.7	/	/
CN1CC(=NS(=O)(=O)c2ccccc2)N(C)C1=O	/	/	/	/	/	6.4	/	/
CCn1c(/C=C/c2ccccc2C)nc2ccccc2c1=O	3.5	11.8	2.1	-5.1	3.6	2.6	/	/
Cc1nc(C)c(C(=O)NNC(=O)Nc2ccc(Cl)cc2)s1	0.2	-6.0	57.5	0.3	54.9*	1.9	25.4	4.0
COc1ccc(C(=O)/C=C2/Sc3cc4c(cc3N2C)OCO4)cc1	/	-5.0	/	43.7	39.7*	-2.4	-44.8	1.5
CC(=O)c1cc(-c2ccc(F)cc2)n(CCC(=O)Nc2cc(C)[nH]n2)c1C	0.9	-4.7	-8.3	8.7	57.1*	2.9	-48.1	-4.9
COc1ccc(-n2c(SCC(N)=O)nc3sc4c(c3c2=O)CCN(C)C4)cc1	6.1	-13.1	-5.6	-11.9	4.0	-2.3	/	/
Cc1ccc(N2CC(C(=O)OCC(=O)c3ccc([N+](=O)[O-])cc3)CC2=O)cc1 (stereo unspecified)	-5.9	-3.1	/	-0.9	37.7*	0.3	-22.2	-17.3
CCCS(=O)(=O)N1CCC(C(=O)NCCCN(CC)c2cccc(C)c2)CC1	3.0	-6.3	15.8	-18.6	39.9*	-4.5	-15.0	-0.1
CCN(CCCNC(=O)C1CCC(=O)N1Cc1ccc(C)cc1)c1cccc(C)c1 (stereo unspecified)	?	-2.8	99.3*	5.0	54.0*	1.3	-16.9	4.4
CC1CN(Cc2nc3c(c(=O)n(C)c(=O)n3C)n2Cc2ccccc2)CC(C)O1 (stereo unspecified)	6.4	-5.3	-5.6	-16.8	55.4*	2.5	-55.1	1.2
COc1ccc(C(=O)n2cnc3ccccc32)cc1Br	9.3	-5.0	9.7	7.0	/	4.0	/	/
CC(=O)c1ccc(N2CCN(C(=O)CCN3C(=S)NC(C)(C)CC3C)CC2)cc1 (stereo unspecified)	8.2	-4.4	1.1	-4.0	-1.2	5.1	/	/
COc1ccc(NC(=O)n2nc(OC(=O)c3cccs3)cc2N)cc1	?	15.6	/	9.9	49.7*	5.4	4.8	-16.7
c1ccc2c(c1)NCC1CCCN21 (stereo unspecified)	0.5	-5.6	37.5	-4.1	37.4*	-1.0	-69.7	-3.6
CCOc1ccc(C=NOCC(=O)Nc2ccc3c(c2)OCO3)cc1	/	/	/	/	/	0.2	/	/
CCOC(=O)N1CCN(CC(O)c2ccc3cc[nH]c3c2)CC1 (stereo unspecified)	-2.1	-5.7	-4.3	-4.7	-7.7	-0.1	/	/
O=S(=O)(c1ccc(Cl)c(NC(=S)NN=Cc2c(F)cccc2F)c1)N1CCOCC1	/	/	/	/	/	2.4	/	/
CCOc1ccc(-c2cc(C(=O)NN=C(C)c3cccnc3)c3ccccc3n2)cc1	/	/	/	/	/	-43.4	/	/
